TPT1 inh: Candida albicans TPT1 enzyme inhibitors, primary screen, biochemical, fluorescence polarization. recombinant caTPT1, FP RNA substrate dephosphorylation. actives 0.81% (n = 300,000). inhibition, % at 5 µM. tRNA 2'-phosphotransferase TPT1 (Candida albicans SC5314);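 active = inhibition above the mean of all tested compounds plus 3 SD, set per screening campaign, cut at about 24% in these data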;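 note: plate controls were DMSO alone for no effect and ferristatin control at 100 nM for full effect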
IDE inh: human IDE inhibitors in live cells, primary screen, fluorescence polarization, HEK cells, FAbetaB substrate | Insulin-degrading enzyme (Homo sapiens), P14735 | FAbetaB cleavage | inhibition, % at 5.59 µM | actives 0.41% (n = 320,000);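 active = percent inhibition above the average of all tested compounds plus 3 SD, set per screening campaign, cut at about 16% in these data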;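 note: IDE supplied by intact live HEK cells; FP after avidin binding of uncleaved biotin substrate so inhibition keeps polarization high; 0% = DMSO wells and 100% = 60 µM reference IDE inhibitor Ii1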
HNF4A DNA FP: change in binding of human HNF4A to DNA, primary screen, biochemical, fluorescence polarization, FITC-DNA; AID 1224865, 2016; activity change, % at 10 µM; Hepatocyte nuclear factor 4-alpha (Homo sapiens), P41235; 1 h; actives 0.3% (n = 360,000); in the data active = activity change above about 30%, passing the limit was not always enough
CSN inh: inhibitors of CSN-mediated cullin deneddylation, primary screen, biochemical, fluorescence polarization, uHTS. actives 0.38% (n = 360,000). COP9 signalosome complex subunit 5 (Homo sapiens), Q92905. inhibition, % at 12.5 µM. Purified CSN, SCF-Nedd8-OG deneddylation. AID 651999, 2013;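 active = pattern-corrected inhibition above about 35%, with an unprinted fluorescence ratio check between 0.5 and 1.5, limit read from the data, passing the limit was not always enough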;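 note: 0% = enzyme with substrate and 100% = substrate without enzyme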
Target sequence (Q92905 whole entry, looked up, one chain of several): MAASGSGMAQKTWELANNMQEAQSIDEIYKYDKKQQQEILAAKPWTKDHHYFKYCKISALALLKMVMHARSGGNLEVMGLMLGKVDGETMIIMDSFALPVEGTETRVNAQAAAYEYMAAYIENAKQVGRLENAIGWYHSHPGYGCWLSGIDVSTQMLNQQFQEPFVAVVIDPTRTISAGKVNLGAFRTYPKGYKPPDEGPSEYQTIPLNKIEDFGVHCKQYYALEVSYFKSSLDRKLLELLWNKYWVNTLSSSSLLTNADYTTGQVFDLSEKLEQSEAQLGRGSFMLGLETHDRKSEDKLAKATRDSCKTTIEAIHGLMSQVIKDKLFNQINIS
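Test system: purified human Csn5 enzyme expressed in HEK293T cells. Amount: 0.24 nM enzyme. Reagent: SCFSkp2-Nedd8OG substrate at 10 nM final. Schedule: 90 min incubation of compound, enzyme and substrate at room temperature. Detection: fluorescence polarization. Read-out: % inhibition of substrate cleavage by Csn5.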
IDE act: human IDE activators in live cells, primary screen, fluorescence polarization, HEK cells, FAbeta-B substrate; Insulin-degrading enzyme (Homo sapiens), P14735; actives 0.073% (n = 340,000); activation, % at 5.96 µM; AID 493087, 2011; FAbeta-B cleavage; 0% vehicle, 100% cell-free pure enzyme wells;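 active = activation above the mean of all tested compounds plus 3 SD, set per screening campaign, cut at about 17% in these data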
An asterisk follows results filed as active. The list is not random: actives were taken first. Their share in the collection is about 1.4%.

`Cc1ccc(C)c2nc3sc(C(=O)N4CCCc5ccccc54)c(N)c3cc12` gave TPT1 inh 21.6, IDE inh -4.8, HNF4A DNA FP 55.8*, CSN inh 5.0 and IDE act 0.8.
Screening O=C(N/N=C/c1ccccc1F)c1cc2c(ccc3ccccc32)o1 returned TPT1 inh -0.7, IDE inh -0.4, HNF4A DNA FP 39.2*, CSN inh 22.9 and IDE act 5.2.
For Nc1nc2cc3c(cc2cc1C(=O)NCc1ccc(F)cc1)OCO3 the results were HNF4A DNA FP -5.6 and CSN inh 0.0.
CN1/C(=C\C=Nc2ccc3ccccc3c2)C(C)(C)c2ccccc21 was read as TPT1 inh 49.1*, IDE inh 2.5, HNF4A DNA FP 29.8, CSN inh 14.6 and IDE act -3.2.
`Cc1ccc(NC(=O)CSCC(=O)N2CCN(Cc3ccc4c(c3)OCO4)CC2)cc1` gave TPT1 inh -1.3, IDE inh 1.9, HNF4A DNA FP -2.3, CSN inh -2.7 and IDE act -1.2.
`O=C(CNC(=O)c1ccc(Br)cc1)NCC(=O)OCC(=O)c1ccc([N+](=O)[O-])cc1` gave TPT1 inh -0.8, IDE inh 17.3*, HNF4A DNA FP -1.9, CSN inh -5.2 and IDE act -5.1.
COC(=O)C1=C(C)N(c2ccc(C)cc2)/C(=C/c2cccs2)C1=O was read as TPT1 inh 1.3, IDE inh -4.7, HNF4A DNA FP -2.8, CSN inh -0.5 and IDE act 0.7.
For COc1ccc(Cc2nc3ccc(C(=O)NCCCSC)cc3o2)cc1OC the results were TPT1 inh -1.9, IDE inh -0.5, HNF4A DNA FP 1.3, CSN inh -5.3 and IDE act 0.8.
`Cc1ccc(NC(=O)CSc2nnc(CNC(=O)c3ccco3)n2C)cc1C` gave TPT1 inh -0.7, IDE inh 3.6, HNF4A DNA FP -1.9, CSN inh 43.3* and IDE act -0.1.
Screening Cc1nnc(-c2cccc(Br)c2)c2cn(-c3ccccc3)nc12 returned TPT1 inh -1.7, IDE inh 3.4, HNF4A DNA FP 144.2, CSN inh -76.0 and IDE act 0.7.
Screening Cc1cnc(-c2nc3ccccc3n2C(C(=O)NC(C)(C)C)c2ccccc2)cn1 (stereo not drawn) returned HNF4A DNA FP 1.7 and CSN inh 0.3.
For O=C(Cc1nc2ccccc2[nH]c1=O)c1ccccc1 the results were HNF4A DNA FP 38.3*, CSN inh -3.0 and IDE act -12.5.
Screening N#C/C(=C/c1cccc(O)c1)C(=O)NCc1ccc(Cl)cc1 returned TPT1 inh -2.7, IDE inh 3.2, HNF4A DNA FP 2.2, CSN inh -0.7 and IDE act -3.6.
For O=C(CNC(=O)c1ccccc1)NCC(=O)OCC(=O)c1ccc([N+](=O)[O-])cc1 the results were TPT1 inh -2.3, IDE inh 3.9, HNF4A DNA FP -0.1, CSN inh 1.6 and IDE act -4.9.
Screening CC1(C(=O)Nc2ccc3c(c2)OCCO3)CSCC(=O)N1CC(F)(F)F (stereo not drawn) returned HNF4A DNA FP -4.6 and CSN inh -1.8.
Screening COc1ccc(Oc2c(OC)cc(NCc3ccc(CN)cc3)c3ncccc23)cc1 returned HNF4A DNA FP -40.2 and CSN inh 41.6*.
`COc1ccc(NC(=O)c2ccc(-c3ccccc3)cc2)cc1NS(=O)(=O)c1ccc(F)cc1` gave TPT1 inh -0.2, IDE inh 20.9*, HNF4A DNA FP 1.2, CSN inh -11.7 and IDE act -23.3.
Cc1nnc(-c2cccc(Br)c2)c2cn(-c3ccc(Br)cc3)nc12 was read as TPT1 inh 17.5, IDE inh 3.4, HNF4A DNA FP 63.3*, CSN inh 90.8 and IDE act 1.4.
CC(Sc1ccc(S(=O)(=O)N2CCN(C)CC2)cn1)C(=O)Nc1cccc(Cl)c1Cl (stereo not drawn) was read as HNF4A DNA FP 0.5, CSN inh -2.5 and IDE act 3.0.
Screening CCN1CCN(C2=CC3=CC(=C(C#N)C#N)CCC3CC2)CC1 (stereo not drawn) returned HNF4A DNA FP -114.3, CSN inh -97.8 and IDE act 34.6*.
N#CC1=C(Nc2ccccc2Cl)SC2(CCCC2)NC1=O was read as HNF4A DNA FP 4.8 and CSN inh -2.5.
For O=C(Nc1nc(OCC(F)(F)F)cnc1/C=C\c1ccccc1)c1ccccc1 the results were HNF4A DNA FP 0.8 and CSN inh 1.0.
For O=C(N/N=C/C=C/c1ccccc1)c1cc2c(ccc3ccccc32)o1 the results were TPT1 inh -3.6, IDE inh 3.6, HNF4A DNA FP 1.9, CSN inh 41.8* and IDE act 2.0.
For CC(NC(=O)CSc1ncn[nH]1)c1ccc(Cl)cc1Cl (stereo not drawn) the results were HNF4A DNA FP 0.1, CSN inh 4.0 and IDE act -5.3.
For Cc1cc(C)c2c(N)c(C(=O)NC3CCCC3)sc2n1 the results were TPT1 inh -3.0, IDE inh 4.1, HNF4A DNA FP 0.4, CSN inh -2.5 and IDE act -1.1.
N=c1n(CC(=O)c2ccc([N+](=O)[O-])cc2)c2ccccc2n1Cc1ccccc1Cl was read as TPT1 inh -0.3, IDE inh 0.3, HNF4A DNA FP 5.9, CSN inh -4.8 and IDE act -0.5.

Assay outcomes: PubChem BioAssay, several laboratories
